From ChEMBL document CHEMBL1122821, “Synthesis and some pharmacological properties of 18 potent O-alkyltyrosine-substituted antagonists of the vasopressor responses to arginine-vasopressin” (J Med Chem, 1985)

How the values were obtained:
Rattus norvegicus [1] = test: In vivo antidiuretic activity in rats under ethanol anesthesia.; assay type: functional, Urine
Method in brief: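 Rats under ethanol anesthesia, with the USP posterior pituitary reference standard as reference. Agonistic activity is expressed in units per milligram.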

Rattus norvegicus [2] = organism: Rattus norvegicus; test: In vitro anti-oxytocic potency was evaluated in the absence of Mg2+; assay type: functional; settings: read-out: pA2 (converted)
Method in brief: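 Isolated rat uterus in medium containing no Mg2+. USP posterior pituitary reference standard used as agonist. In vitro pA2 values were derived as in Bankowski et al.; means ± SE.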

Rattus norvegicus [3] = organism: Rattus norvegicus; test: In vitro anti-oxytocic potency was evaluated in the presence of 0.5 mM of Mg2+; assay type: functional; settings: read-out: pA2 (converted)
Method in brief: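 Isolated rat uterus in medium containing 0.5 mM Mg2+. USP posterior pituitary reference standard used as agonist. In vitro pA2 values were derived as in Bankowski et al.; means ± SE.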

Rattus norvegicus [4] = test: In vivo anti-vasopressor activity measured as the negative logarithm of the effective dose / the estimated volume of distribution (67 mL/kg); assay type: ADME, organism-based; settings: read-out: pA2 (converted)
Method in brief: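 Rats treated with phenoxybenzamine under urethane anesthesia. Pressor responses to the USP posterior pituitary standard were given intravenously. Effective dose (nmol/kg) was interpolated on a log scale; means ± SE of at least four estimates. pA2 = −log(effective dose / 67 mL/kg).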

SMILES | Activity (Rattus norvegicus [1]) | Kb (Rattus norvegicus [2]) | Kb (Rattus norvegicus [3]) | Kb (Rattus norvegicus [4])
CCOc1ccc(C[C@@H]2NC(=O)CC(CC)(CC)SSC[C@@H](C(=O)N3CCC[C@H]3C(=O)N[C@@H](CCCN=C(N)N)C(=O)NCC(N)=O)NC(=O)[C@H](CC(N)=O)NC(=O)[C@H](CCC(N)=O)NC(=O)[C@H](Cc3ccccc3)NC2=O)cc1 [listing 1 of 2 here] | 0.035 units/mg |  |  | 
COc1ccc(C[C@@H]2NC(=O)CC(C)(C)SSC[C@@H](C(=O)N3CCC[C@H]3C(=O)NC(CCCN=C(N)N)C(=O)NCC(N)=O)NC(=O)[C@H](CC(N)=O)NC(=O)[C@H](CCC(N)=O)NC(=O)[C@H](Cc3ccccc3)NC2=O)cc1 (stereo in doubt) | 0.46 units/mg | 17 nM | 43.7 nM | 4.9 nM
CCOc1ccc(C[C@@H]2NC(=O)CC(CC)(CC)SSC[C@@H](C(=O)N3CCC[C@H]3C(=O)N[C@H](CCCN=C(N)N)C(=O)NCC(N)=O)NC(=O)[C@H](CC(N)=O)NC(=O)[C@H](C(C)C)NC(=O)[C@H](Cc3ccccc3)NC2=O)cc1 [listing 1 of 2 here] | 0.07 units/mg |  |  | 
CCOc1ccc(C[C@@H]2NC(=O)CC(CC)(CC)SSC[C@@H](C(=O)N3CCC[C@H]3C(=O)N[C@@H](CCCN=C(N)N)C(=O)NCC(N)=O)NC(=O)[C@H](CC(N)=O)NC(=O)[C@H](C(C)C)NC(=O)[C@H](Cc3ccccc3)NC2=O)cc1 [listing 1 of 2 here] | 0.1 units/mg |  |  | 
CCOc1ccc(C[C@@H]2NC(=O)CC(C)(C)SSC[C@@H](C(=O)N3CCC[C@H]3C(=O)N[C@@H](CCCN=C(N)N)C(=O)NCC(N)=O)NC(=O)[C@H](CC(N)=O)NC(=O)[C@H](CCC(N)=O)NC(=O)[C@H](Cc3ccccc3)NC2=O)cc1 [listing 1 of 2 here] |  | 7.59 nM | 44.7 nM | 3.98 nM
CCOc1ccc(C[C@@H]2NC(=O)CC(C)(C)SSC[C@@H](C(=O)N3CCC[C@H]3C(=O)N[C@H](CCCN=C(N)N)C(=O)NCC(N)=O)NC(=O)[C@H](CC(N)=O)NC(=O)[C@H](C(C)C)NC(=O)[C@H](Cc3ccccc3)NC2=O)cc1 [listing 1 of 2 here] | 0.2 units/mg |  |  | 
CCOc1ccc(C[C@@H]2NC(=O)CC(C)(C)SSC[C@@H](C(=O)N3CCC[C@H]3C(=O)N[C@@H](CCCN=C(N)N)C(=O)NCC(N)=O)NC(=O)[C@H](CC(N)=O)NC(=O)[C@H](C(C)C)NC(=O)[C@H](Cc3ccccc3)NC2=O)cc1 [listing 1 of 2 here] | 0.62 units/mg |  |  | 
COc1ccc(C[C@@H]2NC(=O)CC3(CCCCC3)SSC[C@@H](C(=O)N3CCC[C@H]3C(=O)N[C@H](CCCN=C(N)N)C(=O)NCC(N)=O)NC(=O)[C@H](CC(N)=O)NC(=O)[C@H](CCC(N)=O)NC(=O)[C@H](Cc3ccccc3)NC2=O)cc1 | 0.31 units/mg | 7.41 nM | 57.5 nM | 2.4 nM
CCOc1ccc(C[C@@H]2NC(=O)CC(CC)(CC)SSC[C@@H](C(=O)N3CCC[C@H]3C(=O)N[C@@H](CCCN=C(N)N)C(=O)NCC(N)=O)NC(=O)[C@H](CC(N)=O)NC(=O)[C@H](CCC(N)=O)NC(=O)[C@H](Cc3ccccc3)NC2=O)cc1 [listing 2 of 2 here] |  | 3.72 nM | 10 nM | 3.47 nM
CCC1(CC)CC(=O)N[C@@H](Cc2ccc(OC)cc2)C(=O)N[C@@H](Cc2ccccc2)C(=O)N[C@@H](CCC(N)=O)C(=O)N[C@@H](CC(N)=O)C(=O)N[C@H](C(=O)N2CCC[C@H]2C(=O)N[C@@H](CCCN=C(N)N)C(=O)NCC(N)=O)CSS1 [listing 1 of 2 here] | 0.066 units/mg |  |  | 
COc1ccc(C[C@@H]2NC(=O)CC(C)(C)SSC[C@@H](C(=O)N3CCC[C@H]3C(=O)N[C@H](CCCN=C(N)N)C(=O)NCC(N)=O)NC(=O)[C@H](CC(N)=O)NC(=O)[C@H](C(C)C)NC(=O)[C@H](Cc3ccccc3)NC2=O)cc1 [listing 1 of 2 here] |  | 31.6 nM | 21.4 nM | 14.5 nM
COc1ccc(C[C@@H]2NC(=O)CC(C)(C)SSC[C@@H](C(=O)N3CCC[C@H]3C(=O)N[C@@H](CCCN=C(N)N)C(=O)NCC(N)=O)NC(=O)[C@H](CC(N)=O)NC(=O)[C@H](C(C)C)NC(=O)[C@H](Cc3ccccc3)NC2=O)cc1 [listing 1 of 2 here] |  | 3.72 nM | 12.6 nM | 4.37 nM
CCOc1ccc(C[C@@H]2NC(=O)CC(C)(C)SSC[C@@H](C(=O)N3CCC[C@H]3C(=O)NC(CCCN=C(N)N)C(=O)NCC(N)=O)NC(=O)[C@H](CC(N)=O)NC(=O)[C@H](CCC(N)=O)NC(=O)[C@H](Cc3ccccc3)NC2=O)cc1 (stereo in doubt) [listing 1 of 2 here] | 0.23 units/mg |  |  | 
CCOc1ccc(C[C@@H]2NC(=O)CC(CC)(CC)SSC[C@@H](C(=O)N3CCC[C@H]3C(=O)N[C@@H](CCCN=C(N)N)C(=O)NCC(N)=O)NC(=O)[C@H](CC(N)=O)NC(=O)[C@H](C(C)C)NC(=O)[C@H](Cc3ccccc3)NC2=O)cc1 [listing 2 of 2 here] |  | 7.41 nM | 37.2 nM | 3.8 nM
CCC1(CC)CC(=O)N[C@@H](Cc2ccc(OC)cc2)C(=O)N[C@@H](Cc2ccccc2)C(=O)N[C@@H](C(C)C)C(=O)N[C@@H](CC(N)=O)C(=O)N[C@H](C(=O)N2CCC[C@H]2C(=O)N[C@H](CCCN=C(N)N)C(=O)NCC(N)=O)CSS1 [listing 1 of 2 here] | 0.11 units/mg |  |  | 
CCOc1ccc(C[C@@H]2NC(=O)CC(C)(C)SSC[C@@H](C(=O)N3CCC[C@H]3C(=O)N[C@@H](CCCN=C(N)N)C(=O)NCC(N)=O)NC(=O)[C@H](CC(N)=O)NC(=O)[C@H](CCC(N)=O)NC(=O)[C@H](Cc3ccccc3)NC2=O)cc1 [listing 2 of 2 here] | 0.59 units/mg |  |  | 

SMILES | Activity (Rattus norvegicus [1]) | Kb (Rattus norvegicus [2]) | Kb (Rattus norvegicus [3]) | Kb (Rattus norvegicus [4])
CCOc1ccc(C[C@@H]2NC(=O)CC(C)(C)SSC[C@@H](C(=O)N3CCC[C@H]3C(=O)N[C@H](CCCN=C(N)N)C(=O)NCC(N)=O)NC(=O)[C@H](CC(N)=O)NC(=O)[C@H](C(C)C)NC(=O)[C@H](Cc3ccccc3)NC2=O)cc1 [listing 2 of 2 here] |  | 15.1 nM | 26.9 nM | 3.47 nM
CCOc1ccc(C[C@@H]2NC(=O)CC(CC)(CC)SSC[C@@H](C(=O)N3CCC[C@H]3C(=O)N[C@H](CCCN=C(N)N)C(=O)NCC(N)=O)NC(=O)[C@H](CC(N)=O)NC(=O)[C@H](C(C)C)NC(=O)[C@H](Cc3ccccc3)NC2=O)cc1 [listing 2 of 2 here] |  | 10.5 nM | 12.9 nM | 6.46 nM
CCOc1ccc(C[C@@H]2NC(=O)CC(CC)(CC)SSC[C@@H](C(=O)N3CCC[C@H]3C(=O)N[C@H](CCCN=C(N)N)C(=O)NCC(N)=O)NC(=O)[C@H](CC(N)=O)NC(=O)[C@H](CCC(N)=O)NC(=O)[C@H](Cc3ccccc3)NC2=O)cc1 [listing 1 of 2 here] | 0.0003 units/mg |  |  | 
CCC1(CC)CC(=O)N[C@@H](Cc2ccc(OC)cc2)C(=O)N[C@@H](Cc2ccccc2)C(=O)N[C@@H](C(C)C)C(=O)N[C@@H](CC(N)=O)C(=O)N[C@H](C(=O)N2CCC[C@H]2C(=O)N[C@@H](CCCN=C(N)N)C(=O)NCC(N)=O)CSS1 [listing 1 of 2 here] | 0.24 units/mg |  |  | 
CCC1(CC)CC(=O)N[C@@H](Cc2ccc(OC)cc2)C(=O)N[C@@H](Cc2ccccc2)C(=O)N[C@@H](CCC(N)=O)C(=O)N[C@@H](CC(N)=O)C(=O)N[C@H](C(=O)N2CCC[C@H]2C(=O)NC(CCCN=C(N)N)C(=O)NCC(N)=O)CSS1 (stereo in doubt) [listing 1 of 2 here] |  | 19.1 nM | 7.94 nM | 2.69 nM
COc1ccc(C[C@@H]2NC(=O)CC(C)(C)SSC[C@@H](C(=O)N3CCC[C@H]3C(=O)N[C@@H](CCCN=C(N)N)C(=O)NCC(N)=O)NC(=O)[C@H](CC(N)=O)NC(=O)[C@H](C(C)C)NC(=O)[C@H](Cc3ccccc3)NC2=O)cc1 [listing 2 of 2 here] | 2.9 units/mg |  |  | 
CCC1(CC)CC(=O)N[C@@H](Cc2ccc(OC)cc2)C(=O)N[C@@H](Cc2ccccc2)C(=O)N[C@@H](C(C)C)C(=O)N[C@@H](CC(N)=O)C(=O)N[C@H](C(=O)N2CCC[C@H]2C(=O)N[C@@H](CCCN=C(N)N)C(=O)NCC(N)=O)CSS1 [listing 2 of 2 here] |  | 2.57 nM | 11.7 nM | 5.13 nM
CCOc1ccc(C[C@@H]2NC(=O)CC(CC)(CC)SSC[C@@H](C(=O)N3CCC[C@H]3C(=O)N[C@H](CCCN=C(N)N)C(=O)NCC(N)=O)NC(=O)[C@H](CC(N)=O)NC(=O)[C@H](CCC(N)=O)NC(=O)[C@H](Cc3ccccc3)NC2=O)cc1 [listing 2 of 2 here] |  | 70.8 nM | 28.8 nM | 4.68 nM
CCOc1ccc(C[C@@H]2NC(=O)CC(C)(C)SSC[C@@H](C(=O)N3CCC[C@H]3C(=O)NC(CCCN=C(N)N)C(=O)NCC(N)=O)NC(=O)[C@H](CC(N)=O)NC(=O)[C@H](CCC(N)=O)NC(=O)[C@H](Cc3ccccc3)NC2=O)cc1 (stereo in doubt) [listing 2 of 2 here] |  | 14.1 nM | 38.9 nM | 5.37 nM
COc1ccc(C[C@@H]2NC(=O)CC(C)(C)SSC[C@@H](C(=O)N3CCC[C@H]3C(=O)N[C@H](CCCN=C(N)N)C(=O)NCC(N)=O)NC(=O)[C@H](CC(N)=O)NC(=O)[C@H](CCC(N)=O)NC(=O)[C@H](Cc3ccccc3)NC2=O)cc1 | 3.5 units/mg | 24.5 nM | 57.5 nM | 11 nM
CCC1(CC)CC(=O)N[C@@H](Cc2ccc(OC)cc2)C(=O)N[C@@H](Cc2ccccc2)C(=O)N[C@@H](C(C)C)C(=O)N[C@@H](CC(N)=O)C(=O)N[C@H](C(=O)N2CCC[C@H]2C(=O)N[C@H](CCCN=C(N)N)C(=O)NCC(N)=O)CSS1 [listing 2 of 2 here] |  | 18.6 nM | 11.7 nM | 4.47 nM
CCC1(CC)CC(=O)N[C@@H](Cc2ccc(OC)cc2)C(=O)N[C@@H](Cc2ccccc2)C(=O)N[C@@H](CCC(N)=O)C(=O)N[C@@H](CC(N)=O)C(=O)N[C@H](C(=O)N2CCC[C@H]2C(=O)N[C@@H](CCCN=C(N)N)C(=O)NCC(N)=O)CSS1 [listing 2 of 2 here] |  | 11 nM | 6.46 nM | 2.95 nM
CCC1(CC)CC(=O)N[C@@H](Cc2ccc(OC)cc2)C(=O)N[C@@H](Cc2ccccc2)C(=O)N[C@@H](CCC(N)=O)C(=O)N[C@@H](CC(N)=O)C(=O)N[C@H](C(=O)N2CCC[C@H]2C(=O)NC(CCCN=C(N)N)C(=O)NCC(N)=O)CSS1 (stereo in doubt) [listing 2 of 2 here] | 0.019 units/mg |  |  | 
CCOc1ccc(C[C@@H]2NC(=O)CC(C)(C)SSC[C@@H](C(=O)N3CCC[C@H]3C(=O)N[C@@H](CCCN=C(N)N)C(=O)NCC(N)=O)NC(=O)[C@H](CC(N)=O)NC(=O)[C@H](C(C)C)NC(=O)[C@H](Cc3ccccc3)NC2=O)cc1 [listing 2 of 2 here] |  | 2.29 nM | 21.9 nM | 8.51 nM
COc1ccc(C[C@@H]2NC(=O)CC(C)(C)SSC[C@@H](C(=O)N3CCC[C@H]3C(=O)N[C@H](CCCN=C(N)N)C(=O)NCC(N)=O)NC(=O)[C@H](CC(N)=O)NC(=O)[C@H](C(C)C)NC(=O)[C@H](Cc3ccccc3)NC2=O)cc1 [listing 2 of 2 here] | 3.2 units/mg |  |  | 
